Measurements reported in ChEMBL document CHEMBL3352325, “Synthesis and biological evaluation of novel aniline-derived asiatic acid derivatives as potential anticancer agents” (Eur J Med Chem, 2014).

tested on: MGC-803; assay: Cytotoxicity against human MGC803 cells after 48 hrs by MTT assay; type: functional, cell-based; details: MGC-803, 48 h
Summary of the method: (§1)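 Cells grown in medium with 10% heat-inactivated FBS, 5% CO2, 37 °C. Compounds given in medium with 1% DMSO at 1.25–20 graded concentrations; 1% DMSO medium served as control. MTT (5 mg/mL) added, formazan dissolved in DMSO, absorbance read at 570/630 nm. Survival expressed relative to negative control. IC50 by Bliss method (n=5), at least three independent experiments, mean ± SD.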

SMILES | IC50 [µM]
COc1ccccc1NC(=O)[C@]12CC[C@@H](C)[C@H](C)[C@H]1C1=CC(=O)[C@@H]3[C@@]4(C)C[C@@H](O)[C@H](O)[C@@](C)(CO)[C@@H]4CC[C@@]3(C)[C@]1(C)CC2 | 19
C[C@H]1[C@H](C)CC[C@]2(C(=O)O)CC[C@]3(C)C(=CC[C@@H]4[C@@]5(C)C[C@@H](O)[C@H](O)[C@@](C)(CO)[C@@H]5CC[C@]43C)[C@H]12 [ASIATIC ACID] | 22.6
C[C@H]1[C@H](C)CC[C@]2(C(=O)Nc3cccc4ccccc34)CC[C@]3(C)C(=CC(=O)[C@@H]4[C@@]5(C)C[C@@H](O)[C@H](O)[C@@](C)(CO)[C@@H]5CC[C@]43C)[C@H]12 | 19.9
C[C@H]1[C@H](C)CC[C@]2(C(=O)Nc3ccc(Cl)cc3)CC[C@]3(C)C(=CC(=O)[C@@H]4[C@@]5(C)C[C@@H](O)[C@H](O)[C@@](C)(CO)[C@@H]5CC[C@]43C)[C@H]12 | 22.5
Cc1ccc(NC(=O)[C@]23CC[C@@H](C)[C@H](C)[C@H]2C2=CC(=O)[C@@H]4[C@@]5(C)C[C@@H](O)[C@H](O)[C@@](C)(CO)[C@@H]5CC[C@@]4(C)[C@]2(C)CC3)cc1 | 14.6

tested on: NCI-H460; assay: Cytotoxicity against human NCI-H460 cells after 48 hrs by MTT assay; type: functional, cell-based; details: NCI-H460, 48 h; summary of the method: as §1

SMILES | IC50 [µM]
COc1ccccc1NC(=O)[C@]12CC[C@@H](C)[C@H](C)[C@H]1C1=CC(=O)[C@@H]3[C@@]4(C)C[C@@H](O)[C@H](O)[C@@](C)(CO)[C@@H]4CC[C@@]3(C)[C@]1(C)CC2 | 18.4
C[C@H]1[C@H](C)CC[C@]2(C(=O)O)CC[C@]3(C)C(=CC[C@@H]4[C@@]5(C)C[C@@H](O)[C@H](O)[C@@](C)(CO)[C@@H]5CC[C@]43C)[C@H]12 [ASIATIC ACID] | 39.6
C[C@H]1[C@H](C)CC[C@]2(C(=O)Nc3cccc4ccccc34)CC[C@]3(C)C(=CC(=O)[C@@H]4[C@@]5(C)C[C@@H](O)[C@H](O)[C@@](C)(CO)[C@@H]5CC[C@]43C)[C@H]12 | 16.6
C[C@H]1[C@H](C)CC[C@]2(C(=O)Nc3ccc(Cl)cc3)CC[C@]3(C)C(=CC(=O)[C@@H]4[C@@]5(C)C[C@@H](O)[C@H](O)[C@@](C)(CO)[C@@H]5CC[C@]43C)[C@H]12 | 12.8
Cc1ccc(NC(=O)[C@]23CC[C@@H](C)[C@H](C)[C@H]2C2=CC(=O)[C@@H]4[C@@]5(C)C[C@@H](O)[C@H](O)[C@@](C)(CO)[C@@H]5CC[C@@]4(C)[C@]2(C)CC3)cc1 | 30.2

tested on: HepG2; assay: Cytotoxicity against human HepG2 cells after 48 hrs by MTT assay; type: functional, cell-based; details: HepG2, 48 h; summary of the method: as §1

SMILES | IC50 [µM]
O=c1[nH]cc(F)c(=O)[nH]1 [FLUOROURACIL] | 30
COc1ccccc1NC(=O)[C@]12CC[C@@H](C)[C@H](C)[C@H]1C1=CC(=O)[C@@H]3[C@@]4(C)C[C@@H](O)[C@H](O)[C@@](C)(CO)[C@@H]4CC[C@@]3(C)[C@]1(C)CC2 | 10.9
C[C@H]1[C@H](C)CC[C@]2(C(=O)O)CC[C@]3(C)C(=CC[C@@H]4[C@@]5(C)C[C@@H](O)[C@H](O)[C@@](C)(CO)[C@@H]5CC[C@]43C)[C@H]12 [ASIATIC ACID] | 34.9
C[C@H]1[C@H](C)CC[C@]2(C(=O)Nc3cccc4ccccc34)CC[C@]3(C)C(=CC(=O)[C@@H]4[C@@]5(C)C[C@@H](O)[C@H](O)[C@@](C)(CO)[C@@H]5CC[C@]43C)[C@H]12 | 21.3
C[C@H]1[C@H](C)CC[C@]2(C(=O)Nc3ccc(Cl)cc3)CC[C@]3(C)C(=CC(=O)[C@@H]4[C@@]5(C)C[C@@H](O)[C@H](O)[C@@](C)(CO)[C@@H]5CC[C@]43C)[C@H]12 | 29.8
Cc1ccc(NC(=O)[C@]23CC[C@@H](C)[C@H](C)[C@H]2C2=CC(=O)[C@@H]4[C@@]5(C)C[C@@H](O)[C@H](O)[C@@](C)(CO)[C@@H]5CC[C@@]4(C)[C@]2(C)CC3)cc1 | 22.6

tested on: HeLa; assay: Cytotoxicity against human HeLa cells after 48 hrs by MTT assay; type: functional, cell-based; details: not given; summary of the method: as §1

SMILES | IC50 [µM]
COc1ccccc1NC(=O)[C@]12CC[C@@H](C)[C@H](C)[C@H]1C1=CC(=O)[C@@H]3[C@@]4(C)C[C@@H](O)[C@H](O)[C@@](C)(CO)[C@@H]4CC[C@@]3(C)[C@]1(C)CC2 | 34.5
C[C@H]1[C@H](C)CC[C@]2(C(=O)O)CC[C@]3(C)C(=CC[C@@H]4[C@@]5(C)C[C@@H](O)[C@H](O)[C@@](C)(CO)[C@@H]5CC[C@]43C)[C@H]12 [ASIATIC ACID] | 37.3
C[C@H]1[C@H](C)CC[C@]2(C(=O)Nc3cccc4ccccc34)CC[C@]3(C)C(=CC(=O)[C@@H]4[C@@]5(C)C[C@@H](O)[C@H](O)[C@@](C)(CO)[C@@H]5CC[C@]43C)[C@H]12 | 14
C[C@H]1[C@H](C)CC[C@]2(C(=O)Nc3ccc(Cl)cc3)CC[C@]3(C)C(=CC(=O)[C@@H]4[C@@]5(C)C[C@@H](O)[C@H](O)[C@@](C)(CO)[C@@H]5CC[C@]43C)[C@H]12 | 13.1
Cc1ccc(NC(=O)[C@]23CC[C@@H](C)[C@H](C)[C@H]2C2=CC(=O)[C@@H]4[C@@]5(C)C[C@@H](O)[C@H](O)[C@@](C)(CO)[C@@H]5CC[C@@]4(C)[C@]2(C)CC3)cc1 | 32.5

tested on: not listed separately; assay: Cytotoxicity against human SMMC-7404 cells after 48 hrs by MTT assay; type: functional, cell-based; details: SMMC-7404, 48 h; summary of the method: as §1

SMILES | IC50 [µM]
O=c1[nH]cc(F)c(=O)[nH]1 [FLUOROURACIL] | 40.2
COc1ccccc1NC(=O)[C@]12CC[C@@H](C)[C@H](C)[C@H]1C1=CC(=O)[C@@H]3[C@@]4(C)C[C@@H](O)[C@H](O)[C@@](C)(CO)[C@@H]4CC[C@@]3(C)[C@]1(C)CC2 | 16.2
C[C@H]1[C@H](C)CC[C@]2(C(=O)O)CC[C@]3(C)C(=CC[C@@H]4[C@@]5(C)C[C@@H](O)[C@H](O)[C@@](C)(CO)[C@@H]5CC[C@]43C)[C@H]12 [ASIATIC ACID] | 40.8
C[C@H]1[C@H](C)CC[C@]2(C(=O)Nc3cccc4ccccc34)CC[C@]3(C)C(=CC(=O)[C@@H]4[C@@]5(C)C[C@@H](O)[C@H](O)[C@@](C)(CO)[C@@H]5CC[C@]43C)[C@H]12 | 20.4
C[C@H]1[C@H](C)CC[C@]2(C(=O)Nc3ccc(Cl)cc3)CC[C@]3(C)C(=CC(=O)[C@@H]4[C@@]5(C)C[C@@H](O)[C@H](O)[C@@](C)(CO)[C@@H]5CC[C@]43C)[C@H]12 | 17.2
Cc1ccc(NC(=O)[C@]23CC[C@@H](C)[C@H](C)[C@H]2C2=CC(=O)[C@@H]4[C@@]5(C)C[C@@H](O)[C@H](O)[C@@](C)(CO)[C@@H]5CC[C@@]4(C)[C@]2(C)CC3)cc1 | > 100

tested on: HUVEC; assay: Cytotoxicity against human HUVEC cells after 48 hrs by MTT assay; type: cell-based; details: not given; summary of the method: as §1

SMILES | IC50 [µM]
COc1ccccc1NC(=O)[C@]12CC[C@@H](C)[C@H](C)[C@H]1C1=CC(=O)[C@@H]3[C@@]4(C)C[C@@H](O)[C@H](O)[C@@](C)(CO)[C@@H]4CC[C@@]3(C)[C@]1(C)CC2 | > 100
C[C@H]1[C@H](C)CC[C@]2(C(=O)O)CC[C@]3(C)C(=CC[C@@H]4[C@@]5(C)C[C@@H](O)[C@H](O)[C@@](C)(CO)[C@@H]5CC[C@]43C)[C@H]12 [ASIATIC ACID] | > 100
C[C@H]1[C@H](C)CC[C@]2(C(=O)Nc3cccc4ccccc34)CC[C@]3(C)C(=CC(=O)[C@@H]4[C@@]5(C)C[C@@H](O)[C@H](O)[C@@](C)(CO)[C@@H]5CC[C@]43C)[C@H]12 | > 100
C[C@H]1[C@H](C)CC[C@]2(C(=O)Nc3ccc(Cl)cc3)CC[C@]3(C)C(=CC(=O)[C@@H]4[C@@]5(C)C[C@@H](O)[C@H](O)[C@@](C)(CO)[C@@H]5CC[C@]43C)[C@H]12 | > 100
Cc1ccc(NC(=O)[C@]23CC[C@@H](C)[C@H](C)[C@H]2C2=CC(=O)[C@@H]4[C@@]5(C)C[C@@H](O)[C@H](O)[C@@](C)(CO)[C@@H]5CC[C@@]4(C)[C@]2(C)CC3)cc1 | > 100
